Measured values published in ChEMBL document CHEMBL3632562, “Diethylstilbestrol-scaffold-based pregnane X receptor modulators” (Eur J Med Chem, 2015).
Activity calls are given as the source filed them. The calls are words filed in the database; no cut-off is given here.

Key:
[1] = target: T1, Nuclear receptor subfamily 1 group I member 2 (Homo sapiens, UniProt O75469); test: Antagonist activity at full length human PXR transfected in human HepG2 cells assessed as reduction in rifaximin-induced receptor transactivation at 50 uM after 18 hrs by luciferase reporter assay; format: cell-based; conditions: hepg2, 18 h
T1 sequence (O75469 whole entry): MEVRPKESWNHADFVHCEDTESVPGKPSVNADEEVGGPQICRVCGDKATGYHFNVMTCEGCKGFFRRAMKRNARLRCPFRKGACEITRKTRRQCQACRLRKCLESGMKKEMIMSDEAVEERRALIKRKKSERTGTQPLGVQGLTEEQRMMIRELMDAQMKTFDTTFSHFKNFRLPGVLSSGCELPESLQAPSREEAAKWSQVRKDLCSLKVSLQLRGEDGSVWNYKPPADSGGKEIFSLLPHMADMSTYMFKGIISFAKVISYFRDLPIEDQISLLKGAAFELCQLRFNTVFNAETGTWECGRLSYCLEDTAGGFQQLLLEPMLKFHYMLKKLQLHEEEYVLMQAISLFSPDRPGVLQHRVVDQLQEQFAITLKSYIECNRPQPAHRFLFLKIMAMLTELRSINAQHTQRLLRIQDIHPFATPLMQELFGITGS
Method in brief: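 HepG2 (5 × 10⁴ cells/well, MEM/10% FBS) transiently transfected with full-length human PXR, RXR, PXRE-luciferase reporter and Renilla vectors, then treated 18 h with rifaximin (10 μM) plus compound (50 μM). Luciferase read-out normalised as RLU/Renilla RRU; p < 0.05 significance.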

[2] = target: T1, Nuclear receptor subfamily 1 group I member 2; test: Antagonist activity at full length human PXR transfected in human HepG2 cells assessed as reduction in rifaximin-induced receptor transactivation after 18 hrs by luciferase reporter assay; format: cell-based; conditions: for inhibition (INH): human, hepg2, 18 h
Method in brief: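 Rifaximin-stimulated (10 μM) HepG2 transiently co-transfected with 75 ng pSG5-hPXRT1, 75 ng pSG5-RXR, 250 ng pGL3(henance)PXRE reporter and 100 ng pGL4.70-Renilla, then co-treated 18 h with compound at 10, 25 and 50 μM. Firefly luciferase RLU divided by Renilla RRU to normalise transfection efficiency; IC50 taken from concentration-response curve.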

[3] = target: T1, Nuclear receptor subfamily 1 group I member 2; test: Activity at PXR in human HepG2 cells assessed as up regulation of rifaximin-induced PXR gene expression at 25 uM after 18 hrs by quantitative real-time PCR analysis; conditions: hepg2, 18 h
[4] = target: T1, Nuclear receptor subfamily 1 group I member 2; test: Antagonist activity against PXR in human HepG2 cells assessed as inhibition of rifaximin-induced CYP3A4 gene expression at 25 uM after 18 hrs by quantitative real-time PCR analysis; format: cell-based; conditions: hepg2, 18 h
HepG2 [5] = test: Toxicity in human HepG2 cells expressing human full-length PXR assessed as reduction in cell viability at 50 uM; format: cell-based; conditions: hepg2, 50 µM
[6] = target: T1, Nuclear receptor subfamily 1 group I member 2; test: Transactivation of full length human PXR transfected in human HepG2 cells after 18 hrs by luciferase reporter assay relative to rifaximin; format: cell-based
Method in brief: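 In HepG2 transfected with hPXR, RXR, PXRE-luciferase and Renilla plasmids, cells were exposed 18 h to compound at 10 μM, or at 10, 25 and 50 μM for EC50 determination, alongside rifaximin (10 μM) as reference agonist. Firefly signal normalised to Renilla.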

HepG2 [7] = test: Up regulation of full length PXR expression in human HepG2 cells at 10 uM after 18 hrs by quantitative real-time PCR analysis; format: functional, cell-based
[8] = target: T1, Nuclear receptor subfamily 1 group I member 2; test: Transactivation of PXR in human HepG2 cells assessed as up regulation of CYP3A4 gene expression at 10 uM after 18 hrs by quantitative Real-time PCR analysis; format: cell-based; conditions: hepg2, 18 h
[9] = target: T1, Nuclear receptor subfamily 1 group I member 2; test: Antagonist activity at PXR (unknown origin)
[10] = Solubility of the compound; format: physicochemical

## CC/C(=C(/CC)c1ccc(OCCOS(=O)(=O)[O-])cc1)c1ccc(OCCOS(=O)(=O)[O-])cc1.[Na+].[Na+]
[1]
  inhibition (INH): Not Active

## CC/C(=C(/CC)c1ccc(OCCO)cc1)c1ccc(OCCO)cc1
[2]
  IC50: 27.4 µM
  inhibition (INH): Dose-dependent effect
[1]
  inhibition (INH): Active
[3]
  Activity: Active
[4]
  inhibition (INH): Active

## CC/C(=C(/CC)c1ccc(OCCCO)cc1)c1ccc(OCCCO)cc1
HepG2 [5]
  Activity: Toxic

## CC/C(=C(/CC)c1ccc(OC)cc1)c1ccc(OC)cc1
[6]
  EC50: 10.5 µM
HepG2 [7]
  Activity: Active
[8]
  Activity: Active

## Cc1cc(-c2onc(C)c2C(=O)Sc2ccccc2)no1
[9]
  IC50: 0.85 µM

## CC/C(=C(/CC)c1ccc(OCCCCOS(=O)(=O)[O-])cc1)c1ccc(OCCCCOS(=O)(=O)[O-])cc1.[Na+].[Na+]
[1]
  inhibition (INH): Not Active

## CC/C(=C(/CC)c1ccc(OCCCCOC(C)=O)cc1)c1ccc(OCCCCOC(C)=O)cc1
[10]
  solubility: Insoluble

## CC/C(=C(/CC)c1ccc(O)cc1)c1ccc(O)cc1 [DIETHYLSTILBESTROL]
[2]
  IC50: 14.6 µM
  inhibition (INH): Dose-dependent effect
[1]
  inhibition (INH): Active
[3]
  Activity: Active
[4]
  inhibition (INH): Active

## CC/C(=C(/CC)c1ccc(OCCOC(C)=O)cc1)c1ccc(OCCOC(C)=O)cc1
[1]
  inhibition (INH): Active

## CO[C@H]1/C=C/O[C@@]2(C)Oc3c(C)c(O)c4c(O)c(c5c(nc6cc(C)ccn65)c4c3C2=O)NC(=O)/C(C)=C\C=C\[C@H](C)[C@H](O)[C@@H](C)[C@@H](O)[C@@H](C)[C@H](OC(C)=O)[C@@H]1C [RIFAXIMIN]
[6]
  EC50: 11.2 µM
HepG2 [7]
  Activity: Active

## CC/C(=C(/CC)c1ccc(OCCCOS(=O)(=O)[O-])cc1)c1ccc(OCCCOS(=O)(=O)[O-])cc1.[Na+].[Na+]
[1]
  inhibition (INH): Not Active

## CC/C(=C(/CC)c1ccc(OCCCOC(C)=O)cc1)c1ccc(OCCCOC(C)=O)cc1
[1]
  inhibition (INH): Active

## CC/C(=C(/CC)c1ccc(OCCCCO)cc1)c1ccc(OCCCCO)cc1
HepG2 [5]
  Activity: Toxic

## CC/C(=C(/CC)c1ccc(OS(=O)(=O)[O-])cc1)c1ccc(OS(=O)(=O)[O-])cc1.[Na+].[Na+]
[1]
  inhibition (INH): Not Active
